The record followed here is PubChem BioAssay.

A word on the inhibition: it is the relative decrease from the control value, in per cent.

Assay [1] in a line: inhibitors of TNFa-induced NFkB p65 translocation, primary screen, imaging, HUVEC, MLSMR starter and 10KST1 sets (AID 438;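 active = inhibition above 20% together with a positive visual image hit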;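 also: compound added about 3h40 before a 20 min TNFalpha stimulation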;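 as to inhibition: signal is the nuclear over cytoplasmic p65 intensity ratio per well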). To be noted: HUVEC TNFa-induced p65 nuclear translocation; cell count: measured here: nuclei count (cytotoxicity indicator), at 2.08 µM; inhibition: at 2 µM, stronger effect = higher value, 0% TNFa-plus-vehicle, 100% no-TNFa wells.
Assay [2] is described as follows: endothelial E-selectin expression blockers – imaging, HUVEC, immunofluorescence, MLSMR starter and 10KST1 sets, primary screen (AID 487;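 active = visually confirmed hit in the image check and inhibition above 20%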;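 as to inhibition: signal is fraction of cell area covered by stained E-selectin grains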;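 as to nuclei count: 100% = median nuclei count of all wells on the same plate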). To be noted: HUVEC TNFalpha-induced E-selectin immunofluorescence imaging, at 2 µM; inhibition: stronger effect = higher value; nuclei count: measured here: cell number, toxicity.
Assay [3] can be described thus: Primary imaging screen for DUSP6 inhibitors that restore phospho-Erk in transfected HeLa cells, chemical complementation (AID 609;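 active = compounds giving at least 50% inhibition in the cell-based MKP-3 phosphatase rescue imaging test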;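 as to inhibition: phospho-Erk level distribution per well compared with pooled transfected vehicle control wells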). To be noted: HeLa MKP-3 transfected, phospho-Erk imaging KS statistic, at 10 µM, cells stimulated with TPA for 15 min.
For assay [4], the target named is Dual specificity protein phosphatase 6 (Homo sapiens) (UniProt Q16828). The description is as above. The following applies: HeLa MKP-3 transfected, phospho-Erk imaging KS statistic; at 10 µM; stronger effect = higher value; cells stimulated with TPA for 15 min.
The target of assay [5] is Voltage-gated potassium channel subunit beta-2 (Rattus norvegicus) (UniProt P62483). In words: inhibitors of rat Kvbeta2 reductase activity – biochemical, NADPH fluorescence, primary screen (AID 622;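 active = fluorescence slope higher than the sample average by over 3 SD, cut at about -0.22 in these data, passing the limit was not always enough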;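 also: slope of raw intensity against log time taken from 70 to 1610 s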). The following applies: recombinant KvBeta, 4-cyanobenzaldehyde reduction, at 10 µM, stronger effect = higher value.
Assay [6] shares this target. In words: enhancers of rat Kvbeta2 NADPH turnover – biochemical, NADPH fluorescence, primary screen (AID 623;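 active = NADPH fluorescence slope more negative than the mean of all samples by about 3 SD, 99.7% confidence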;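 also: fluorescence intensity change per second fitted from 20 to 320 s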). The following applies: Recombinant KvBeta, NADPH fluorescence decrease slope, 10 min; at 10 µM; stronger effect = lower value.
The target in assay [7] is Muscarinic acetylcholine receptor M4 (Homo sapiens) (UniProt P08173). In words: M4-linked GIRK flux change, two-sided – cell-based, HEK293 M4/GIRK, thallium flux, BTC-AM, M4 allosteric agonist project, primary screen (AID 625).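 Also: thallium influx through GIRK channels coupled to M4 in HEK293 cells with BTC-AM dye.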 To be noted: at 10 µM, actives lie on both sides. In outline: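 Assay system: HEK293 cells with M4 receptor and GIRK channels / Controls: carbachol and DMSO controls / Schedule: 1 h dye loading, 2 min kinetic read / Technique: kinetic fluorescence with BTC-AM dye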

Assay [8] in a line: inhibitors of larval lipid processing in zebrafish, primary screen, whole organism, PED6 fluorescence, gall bladder and intestine (AID 686;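 active = a full or partial loss of lipid-probe fluorescence in the fish gall bladder, intestine or both, judged by eye; inactive = no fluorescence loss, or compound toxic to the fish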;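 also: larvae 5 to 7 days old with five fish per well; signal comes from phospholipase A2 cleavage of quenched PED6 carried via bile; overnight exposure to compound and PED6 before scoring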). The following applies: Zebrafish larvae PED6 lipid processing, fluorescence scoring; screened at 20 µM (by protocol). An outline of the steps:
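Doses: 20 µM single dose. Test system: live zebrafish larvae aged 5-7 days, whole organism. Quantity: five larvae per well. Measured by: By-eye fluorescence microscopy. Reagent: ingested quenched lipid PED6 at 100 nM. Read-out: visual per-well fluorescence inhibition score. Times: overnight exposure of larvae to compound plus PED6.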

A short description of assay [9]: loss of swimming-algae plug formation – whole organism, Chlamydomonas reinhardtii, WT vs cilia-less mutant, absorbance, 96-well, primary screen (AID 463189;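 active = inhibition at or above 50% relative to wild type and mutant plate controls; inactive = inhibition below 50%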;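 also: 0% = wild type cc124 cells in DMSO and 100% = ciliumless bld1 mutant cells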). The following applies: Chlamydomonas reinhardtii gravitaxis, OD600 absorbance, 2 days; at 10 µM; stronger effect = higher value.
[10] abbreviates: measured here: cell density z-score.
[11] abbreviates: measured here: nuclear c-Myc green intensity z-score.
Where [12] appears, read: measured here: nuclear pErk red intensity z-score, stronger effect = higher value.

The structures appear in SMILES notation. Calls of active or inactive are those of the source.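 The calls were made as follows, unless noted: active = fluorescence slope after compound addition differing from the mean of all tested samples at 99.7% confidence, mostly higher but some lower; inactive = the rest.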

Voltage-gated potassium channel subunit beta-2 (Rattus norvegicus), sequence (P62483 whole entry, looked up): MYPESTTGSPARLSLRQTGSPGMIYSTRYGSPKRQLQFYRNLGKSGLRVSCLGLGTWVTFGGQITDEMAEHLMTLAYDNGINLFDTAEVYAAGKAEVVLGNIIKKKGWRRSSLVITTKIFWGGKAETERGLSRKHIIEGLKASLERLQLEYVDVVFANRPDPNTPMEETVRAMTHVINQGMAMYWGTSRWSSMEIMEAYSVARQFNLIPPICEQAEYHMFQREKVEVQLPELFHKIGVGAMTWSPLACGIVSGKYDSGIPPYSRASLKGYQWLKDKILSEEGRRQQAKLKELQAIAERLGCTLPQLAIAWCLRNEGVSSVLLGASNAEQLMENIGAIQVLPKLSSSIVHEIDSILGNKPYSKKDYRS
Muscarinic acetylcholine receptor M4 (Homo sapiens), sequence (P08173 whole entry, looked up): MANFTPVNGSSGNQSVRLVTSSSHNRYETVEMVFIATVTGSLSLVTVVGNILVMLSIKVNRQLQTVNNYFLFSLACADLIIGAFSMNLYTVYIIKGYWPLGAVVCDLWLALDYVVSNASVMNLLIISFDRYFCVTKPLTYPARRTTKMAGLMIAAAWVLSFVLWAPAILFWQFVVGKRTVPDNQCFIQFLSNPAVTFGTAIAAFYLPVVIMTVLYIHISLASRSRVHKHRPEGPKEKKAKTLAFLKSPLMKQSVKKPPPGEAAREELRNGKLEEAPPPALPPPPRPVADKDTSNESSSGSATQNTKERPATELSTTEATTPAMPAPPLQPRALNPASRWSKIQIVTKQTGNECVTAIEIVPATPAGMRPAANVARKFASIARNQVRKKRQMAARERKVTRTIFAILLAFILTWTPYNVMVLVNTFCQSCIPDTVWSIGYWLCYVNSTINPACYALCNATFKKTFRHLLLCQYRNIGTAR
Dual specificity protein phosphatase 6 (Homo sapiens), sequence (Q16828 whole entry, looked up): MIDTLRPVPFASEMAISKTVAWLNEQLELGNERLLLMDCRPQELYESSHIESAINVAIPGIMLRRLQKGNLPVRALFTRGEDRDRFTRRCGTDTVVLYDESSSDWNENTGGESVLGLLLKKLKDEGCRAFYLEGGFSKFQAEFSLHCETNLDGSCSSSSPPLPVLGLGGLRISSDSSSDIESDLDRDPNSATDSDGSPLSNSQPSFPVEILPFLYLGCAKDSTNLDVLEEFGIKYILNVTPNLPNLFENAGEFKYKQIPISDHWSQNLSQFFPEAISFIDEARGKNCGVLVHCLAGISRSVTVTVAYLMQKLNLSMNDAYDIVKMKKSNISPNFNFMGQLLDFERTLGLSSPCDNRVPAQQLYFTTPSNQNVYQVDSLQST

Consider `COc1cccc(C(=O)c2sc(NC(C)C)nc2N)c1`, for which, in assay [1], the cell count is 637. For the same compound, the inhibition is -11.5% (inactive) in [1], 61.3% (inactive) in assay [2], -3.95% (inactive) in assay [4] and -1.39% (inactive) in [9]. For the same compound, the nuclei count in assay [2] was determined as 158%. Besides, the figures for the z-score in assay [3] (setting [10]), in [3] (setting [11]) and in assay [3] (setting [12]) were -0.552, 2.2 and 0.884, respectively. In addition, the fluorescence slope was -0.496 (inactive) in [5] and 0.00607 (inactive) in [7]. Also, the NADPH fluorescence slope in [6] was -7.1e-05 (inactive). The call in assay [8] was inactive.
On to `COc1ccc(C2CC(c3ccccc3)Nc3nc(N)nn32)cc1` (stereo unspecified), for which the cell count in assay [1] turned out to be 377. The inhibition in assay [1] was 4.8% (inactive); in assay [2] it was -29.3% (inactive); in assay [4], 1.48% (inactive); in [9], -15% (inactive). In addition, the nuclei count in [2] was 110%. Besides, the z-score in assay [3] (setting [10]) is -1.01; in [3] (setting [11]) it was -0.362; in assay [3] (setting [12]) it was -0.446. The fluorescence slope in [5] was -0.495 (inactive); in assay [7], 0.00558 (inactive). In addition, the NADPH fluorescence slope in [6] was -1.6e-05 (inactive). Also, the compound was classed as inactive in assay [8].
As to `COC(=O)c1ccccc1NC(=O)C1COc2ccccc2O1` (stereo unspecified), the cell count in assay [1] amounted to 655. The inhibition is -10% (inactive) in assay [1], 1.5% (inactive) in [2], -0.674% (inactive) in assay [4] and 3.4% (inactive) in assay [9]. Moreover, the nuclei count in assay [2] came to 169%. In addition, the z-score in [3] (setting [10]) is 1.14; in assay [3] (setting [11]), -0.164; in assay [3] (setting [12]), -1.54. The fluorescence slope was -0.465 (inactive) in [5] and 0.00637 (inactive) in assay [7]. In [6], the NADPH fluorescence slope is -5.2e-05 (inactive). Besides, in [8], the outcome was inactive.
For `CCCC(=O)N1CCc2[nH]c3ccccc3c2C1`, the cell count in assay [1] was 502. In addition, the inhibition is 4.2% (inactive) in assay [1], 1.1% (inactive) in assay [2], -5.62% (inactive) in assay [4] and -3.97% (inactive) in [9]. Besides, in assay [2], the nuclei count was found to be 167%. Further, the z-score in assay [3] (setting [10]) is 0.76; in [3] (setting [11]), 0.615; in assay [3] (setting [12]) it was -0.975. In addition, the fluorescence slope in [5] was -0.485 (inactive); in [7] it was 0.0054 (inactive). Moreover, the NADPH fluorescence slope in [6] is -2.8e-05 (inactive). The compound was classed as inactive in [8].
Turning to `CCc1nc(NCCN2CCOCC2)c(C#N)c2c1CCCC2`, in [1], the cell count came out at 358. Further, the inhibition is -2.8% (inactive) in [1], -19.6% (inactive) in assay [2], 11.4% (inactive) in [4] and 30.2% (inactive) in [9]. Also, in assay [2], the nuclei count was 79.7%. Moreover, the z-score in assay [3] (setting [10]) is -0.865; in [3] (setting [11]), 0.944; in assay [3] (setting [12]), 0.38. The values for the fluorescence slope in [5] and in [7] were -0.595 (inactive) and 0.00436 (inactive), respectively. In [6], the NADPH fluorescence slope was 4.1e-06 (inactive). In assay [8], the compound was classed as inactive.
As to `O=C(O)CCc1nn2cc(-c3ccccc3)nc2[nH]c1=O`, the cell count in assay [1] turned out to be 580. Further, the inhibition was 3% (inactive) in [1], -147% (inactive) in assay [2], -7.93% (inactive) in assay [4] and -5.8% (inactive) in [9]. The compound further registered a nuclei count in assay [2] of 170%. Besides, the figures for the z-score in assay [3] (setting [10]), in assay [3] (setting [11]) and in [3] (setting [12]) were 0.555, -0.659 and -0.476, respectively. The fluorescence slope in assay [5] was -0.00517 (active); in assay [7] it was 0.00553 (inactive). In addition, in [6], the NADPH fluorescence slope was 2.1e-06 (inactive). The outcome in assay [8] was inactive.
For `CCn1c(SCC(=O)NC2CCCCC2C)nnc1-c1ccc(OC)cc1` (stereo unspecified), in assay [1], the cell count amounted to 430. The inhibition is -4.4% (inactive) in assay [1], -37.9% (inactive) in [2], 7.73% (inactive) in [4] and -4.06% (inactive) in assay [9]. The compound also returned a nuclei count in [2] of 149%. For the same compound, the z-score in assay [3] (setting [10]) is -0.0183; in assay [3] (setting [11]) it was 0.142; in assay [3] (setting [12]), 0.845. Further, the fluorescence slope is -0.45 (inactive) in assay [5] and 0.00502 (inactive) in assay [7]. Further, the NADPH fluorescence slope in [6] is -0.000123 (inactive). Moreover, in [8], the call was inactive.
